The target in test [1] is T1, TRPV1 (Homo sapiens, UniProt Q8NER1). Kind of test: Activity type at TRPV1.
For test [2], the target named is T1, TRPV1. Kind of test: Predicted improvement of specific to nonspecific binding from Kd/Ki and Log P. The settings on record: from Log P values.
Test [3] addresses T1, TRPV1. Type of test: binding. The settings on record: human versus rat TRPV1.
For test [4], the target named is T1, TRPV1. Kind of test: Time course of binding of 13 to human TRPV1 and its release. Summed up: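 Membranes (~20 μg protein) from CHO cells expressing human TRPV1 were incubated with the tritiated test ligand in DPBS with 0.25 mg/mL BSA at 37 °C for varied times. Alternatively, after 60 min, 50 nM unlabeled reference vanilloid was added for varied times at 37 °C or at 0 °C after chilling. Workup: α1-acid glycoprotein (2 mg/mL stock), 10 min at 0 °C, pelleting, scintillation counting. Values relative to controls; triplicate means.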

In test [5] the target is T1, TRPV1. Type of test: binding. The note with it: treated versus control.

Molecules are shown by their SMILES.

T1 sequence (Q8NER1 whole entry): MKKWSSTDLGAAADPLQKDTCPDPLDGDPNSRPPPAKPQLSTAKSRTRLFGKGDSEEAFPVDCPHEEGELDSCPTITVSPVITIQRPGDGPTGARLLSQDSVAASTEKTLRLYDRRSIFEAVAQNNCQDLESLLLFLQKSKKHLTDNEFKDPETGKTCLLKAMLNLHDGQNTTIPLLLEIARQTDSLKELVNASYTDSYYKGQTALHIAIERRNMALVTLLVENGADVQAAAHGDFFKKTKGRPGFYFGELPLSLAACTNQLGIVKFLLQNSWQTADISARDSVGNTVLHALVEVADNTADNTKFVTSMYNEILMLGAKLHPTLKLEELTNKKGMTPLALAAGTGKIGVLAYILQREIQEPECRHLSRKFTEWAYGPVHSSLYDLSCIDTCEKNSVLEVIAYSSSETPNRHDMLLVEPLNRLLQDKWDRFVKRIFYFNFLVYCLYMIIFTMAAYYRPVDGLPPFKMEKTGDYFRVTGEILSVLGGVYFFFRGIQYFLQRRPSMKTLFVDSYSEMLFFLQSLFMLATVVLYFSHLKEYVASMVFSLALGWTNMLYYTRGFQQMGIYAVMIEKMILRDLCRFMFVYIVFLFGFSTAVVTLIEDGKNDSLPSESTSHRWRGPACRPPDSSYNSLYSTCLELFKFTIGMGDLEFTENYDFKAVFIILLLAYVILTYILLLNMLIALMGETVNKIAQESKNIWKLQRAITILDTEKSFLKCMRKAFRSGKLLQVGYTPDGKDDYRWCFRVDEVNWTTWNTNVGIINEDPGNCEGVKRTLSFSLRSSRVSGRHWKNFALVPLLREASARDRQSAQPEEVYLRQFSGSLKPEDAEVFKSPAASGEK

Turning to `CC(C)(C)c1ccc2c(c1)CC[C@H]2NC(=O)Nc1cccc2cnccc12` [A-778317, 1-((R)-5-tert-butyl-indan-1-yl)3-isoquinolin-5-yl-urea], the activity entry on TRPV1 [1] is listed as “antagonist”.
For `C=C(C)[C@]12C[C@@H](C)[C@@]34O[C@](Cc5ccccc5)(O[C@@H]1[C@@H]3C=C(COC(=O)Cc1ccc(O)c(OC)c1)C[C@]1(O)C(=O)C(C)=C[C@@H]41)O2` [compound 1, resiniferatoxin], the activity result on TRPV1 [1] was “agonist”. Besides, on TRPV1 [2], the “Improvement over 1 from the formula ((Kd RTX × 10^LogP RTX)/(Ki compound × 10^Log P compound))” value was 1 fold. For the same molecule, the “human TRPV1 less sensitive (weaker binding) than rat/rodent TRPV1” value at TRPV1 [3] was “approximately 20 fold”.
Take `CC1CCN(c2nc(C(F)(F)F)ccc2CNC(=O)Nc2cccc3c2OCC(=O)N3)CC1` [compound 12, 1-((2-(4-methylpiperidin-1-yl)-6-(trifluoromethyl)pyridin-3-yl)methyl)-3-(3-oxo-3,4-dihydro-2H-benzo[b][1,4]oxazin-8-yl)urea]: the activity result on TRPV1 [1] is “antagonist”. At TRPV1 [2], the “Improvement over 1 from the formula ((Kd RTX × 10^LogP RTX)/(Ki compound × 10^Log P compound))” value is reported as 45.6 fold.
With `[3H]CC1([3H])CCN(c2nc(C(F)(F)F)ccc2CNC(=O)Nc2cccc3c2OCC(=O)N3)CC1` [compound 13, 1-((2-(4-(methyl-[^3H])piperidin-1-yl-4-[^3H])-6-(trifluoromethyl)pyridin-3-yl)methyl)-3-(3-oxo-3,4-dihydro-2H-benzo[b][1,4]oxazin-8-yl)urea], on TRPV1 [4] (0 °C, after nonradioactive 1 (50 nM)), the “specific binding at 0 °C over the time for assay workup” value is “stable”. The “time by which specific binding was largely complete” value on TRPV1 [4] (37 °C) was at most 5 min. Further, the “time for almost full release of specifically bound ligand” value at TRPV1 [4] (37 °C, after nonradioactive 1 (50 nM)) was at most 2 min. The “change of affinity by PMA and cyclosporin A treatment” value at TRPV1 [5] is given as “no appreciable change”.

Source of the values: paper PMC6959550 (Journal of medicinal chemistry, 2017).
